ChEMBL document CHEMBL3585293, “Design, antiviral and cytostatic properties of isoxazolidine-containing amonafide analogues” (Bioorg Med Chem, 2015)

Assays:
[1] = tested on: HeLa; experiment: Cytotoxicity against human HeLa cells assessed as reduction of cell survival after 48 hrs by MTT assay; assay type: functional, cell-based
[2] = tested on: K562; experiment: Cytotoxicity against human K562 cells assessed as reduction of cell survival after 48 hrs by MTT assay; assay type: functional, cell-based; settings: K562, 48 h
[3] = tested on: Cytomegalovirus; experiment: Antiviral activity against Cytomegalovirus AD-169 infected in HEL cells assessed as reduction of virus-induced cytopathogenicity; assay type: functional, organism-based; settings: Human betaherpesvirus 5, AD-169, HEL
[4] = tested on: Cytomegalovirus; experiment: Antiviral activity against Cytomegalovirus Davis infected in HEL cells assessed as reduction of virus-induced cytopathogenicity; assay type: functional, organism-based; settings: Human betaherpesvirus 5, Davis
[5] = Cytotoxicity against HEL cells assessed as alternation of cell morphology by microscopic analysis; assay type: cell-based; settings: human
[6] = tested on: Human alphaherpesvirus 3; experiment: Antiviral activity against Varicella-zoster virus expressing thymidine kinase infected in HEL cells assessed as reduction of virus-induced plaque formation; assay type: functional, organism-based; settings: Human alphaherpesvirus 3, HEL
In short: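 Plaque-reduction assay in HEL cells. TK+ VZV strains were Oka and YS; TK- strains were 07-1 and YS-R. Virus input was 100 PFU, with graded compound concentrations. Plaques were counted once formation was complete in untreated infected controls. […] Two independent experiments were run.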

[7] = tested on: Human alphaherpesvirus 3; experiment: Antiviral activity against thymidine kinase-deficient Varicella-zoster virus infected in HEL cells assessed as reduction of virus-induced plaque formation; assay type: functional, organism-based; settings: Human alphaherpesvirus 3, HEL
In short: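 Plaque-reduction assay in HEL cells. TK+ VZV strains were Oka and YS; TK- strains were 07-1 and YS-R. Virus input was 100 PFU, with graded compound concentrations. Plaques were counted once formation was complete in untreated infected controls. Two independent experiments were run.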

[8] = tested on: Human alphaherpesvirus 1; experiment: Antiviral activity against Herpes simplex virus 1 KOS infected in HEL cells assessed as reduction of virus-induced cytopathogenicity; assay type: functional, organism-based; settings: Human alphaherpesvirus 1, KOS
[9] = tested on: Human alphaherpesvirus 1; experiment: Antiviral activity against thymidine kinase-deficient acyclovir-resistant Herpes simplex virus 1 KOS infected in HEL cells assessed as reduction of virus-induced cytopathogenicity; assay type: functional, organism-based; settings: Human alphaherpesvirus 1, KOS
[10] = tested on: Human alphaherpesvirus 2; experiment: Antiviral activity against Herpes simplex virus 2 G infected in HEL cells assessed as reduction of virus-induced cytopathogenicity; assay type: functional, organism-based; settings: Human alphaherpesvirus 2, strain G
[11] = tested on: L1210; experiment: Cytotoxicity against mouse L1210 cells assessed as inhibition of cell proliferation; assay type: functional, cell-based
[12] = tested on: CCRF-CEM; experiment: Cytotoxicity against human CEM cells assessed as inhibition of cell proliferation; assay type: functional, cell-based
[13] = tested on: HeLa; experiment: Cytotoxicity against human HeLa cells assessed as inhibition of cell proliferation; assay type: functional, cell-based
[14] = tested on: MDCK; experiment: Cytotoxicity against MDCK cells assessed cell viability by MTS assay; assay type: cell-based, Canis lupus familiaris; settings: dog
In short: (§1)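 Cells were exposed to a range of compound concentrations. Viability was measured by the colorimetric formazan-based MTS assay.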

[15] = Cytotoxicity against CRFK cells assessed cell viability by MTS assay; assay type: cell-based, Felis catus; settings: cat; in short: as §1
[16] = tested on: CCRF-CEM; experiment: Potency index, ratio of 5-Fluorouracil IC50 to compound IC50 for human CEM cells; assay type: functional
[17] = tested on: Coxsackievirus B4; experiment: Antiviral activity against Coxsackievirus B4 infected in African green monkey Vero cells assessed as reduction of virus-induced cytopathogenicity; assay type: functional, organism-based; settings: Enterovirus B
In short: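 Confluent Vero (Coxsackie B4) or HeLa (vesicular stomatitis virus) monolayers in 96-well plates were inoculated with 100 CCID50 virus or 20 PFU and incubated with varying compound concentrations. Cytopathicity was scored once complete in untreated infected controls. […] Two separate experiments were run.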

[18] = tested on: Punta Toro virus; experiment: Antiviral activity against Punta Toro virus infected in African green monkey Vero cells assessed as reduction of virus-induced cytopathogenicity; assay type: functional, organism-based
In short: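 Confluent Vero monolayers were infected with 100 CCID50 of virus and then incubated with a range of compound concentrations. Viral cytopathicity was scored once it was complete in untreated infected control cultures. […] Two independent experiments were run.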

[19] = Cytotoxicity against African green monkey Vero cells assessed as alternation of cell morphology by microscopic analysis; assay type: cell-based; settings: chlorocebus sabaeus
In short: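 Vero cells were exposed to graded compound concentrations. MCC is the lowest concentration producing a microscopically detectable change in cell morphology. Two experiments were run.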

| Compound | IC50 [1] | IC50 [2] | EC50 [3] | EC50 [4] | MCC [5] | EC50 [6] | EC50 [7] | EC50 [8] | EC50 [9] | EC50 [10] | IC50 [11] | IC50 [12] | IC50 [13] | CC50 [14] | CC50 [15] | Ratio IC50 [16] | EC50 [17] | EC50 [18] | MCC [19] |
| --- | --- | --- | --- | --- | --- | --- | --- | --- | --- | --- | --- | --- | --- | --- | --- | --- | --- | --- | --- |
| CCOP(=O)(OCC)C1CC(c2ccc3ccccc3c2)ON1C (stereo unspecified) | 50 µM |  |  |  |  |  |  |  |  |  |  |  |  |  |  |  |  |  |  |
| CCOP(=O)(OCC)C1CC(c2cccc3ccccc23)ON1C (stereo unspecified) |  | 90 µM |  |  |  |  |  |  |  |  |  |  |  |  |  |  |  |  |  |
| CCOP(=O)(OCC)[C@@H]1C[C@H](C(=O)Nc2cc3c4c(cccc4c2)C(=O)N(CCN(C)C)C3=O)ON1C (racemic) |  |  | 37 µM | 37 µM | ≥ 100 µM | ≥ 11 µM | 20 µM | 50 µM | 50 µM | 50 µM | 2.9 µM | 6 µM | 3.3 µM | > 100 µM | 62.2 µM |  |  |  |  |
| CCOP(=O)(OCC)[C@@H]1C[C@@H](C(=O)Nc2cc3c4c(cccc4c2)C(=O)N(CCN(C)C)C3=O)ON1C (racemic) |  |  | 8.9 µM | 8.9 µM | ≥ 100 µM | 14 µM | 26 µM | 45 µM | 45 µM |  | 1.5 µM | 3.4 µM | 1.8 µM | 75.2 µM | 95.2 µM | 5 |  |  |  |
| CCOP(=O)(OCC)[C@@H]1C[C@H](C(=O)Nc2cc3c4c(cccc4c2)C(=O)N(CCN2CCCC2)C3=O)ON1C (racemic) |  |  | 45 µM | 45 µM | ≥ 100 µM | > 20 µM | > 20 µM | > 100 µM | > 100 µM | 58 µM | 4.4 µM | 12 µM | 3 µM | > 100 µM | 89.1 µM |  |  |  |  |
| CCOP(=O)(OCC)[C@@H]1C[C@@H](C(=O)Nc2cc3c4c(cccc4c2)C(=O)N(CCN2CCCC2)C3=O)ON1C (relative stereo) |  |  | 8.9 µM | 10.9 µM | ≥ 100 µM | > 20 µM | > 20 µM | 45 µM | 45 µM |  | 1.7 µM | 3.9 µM | 1.1 µM | 87.3 µM | > 100 µM | 5 |  |  |  |
| O=c1[nH]c(=O)n([C@H]2C[C@H](O)[C@@H](CO)O2)cc1/C=C/Br [BRIVUDINE] |  |  |  |  | > 250 µM | 0.029 µM | 1 µM |  | 2 µM |  |  |  |  |  |  |  |  |  |  |
| NC(=O)c1ncn([C@@H]2O[C@H](CO)[C@@H](O)[C@H]2O)n1 [RIBAVIRIN] |  |  |  |  |  |  |  |  |  |  |  |  |  |  |  |  | > 250 µM | 112 µM | > 250 µM |
